ChEMBL document CHEMBL4229446, “Development of Novel Monoamine Oxidase-B (MAO-B) Inhibitors with Reduced Blood-Brain Barrier Permeability for the Potential Management of Noncentral Nervous System (CNS) Diseases” (J Med Chem, 2018)

Key:
[1] = AUClast in C57BL/6 mouse plasma at 10.8 mg/kg, iv administered as single dose measured 24 hrs by UPLC-MS/MS analysis; assay type: ADME, organism-based; set-up: dose 10.8 mg/kg, route intravenous, time 0 - last
Outline: (§1)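 Plasma extracted by protein precipitation/phospholipid removal; brain weighed, homogenised in 50 mM ammonium formate, extracted in acidified organic solvent, ng/g taken as ng/mL. Quantified by UPLC-MS/MS (MRM); parameters by noncompartmental analysis.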

[2] = Metabolic stability in human plasma assessed as parent compound remaining at 5 uM after 4 hrs by UPLC-MS/MS analysis; assay type: ADME, cell-free; details: read-out: Stability
Outline: (§2)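 Compound at 5 μM was incubated in mouse or human plasma at 37 °C with shaking. Sampled at 0, 5, 15, 30, 60, 120 and 240 min and stopped with ice-cold acetonitrile/0.1% formic acid containing internal standard. Supernatants analysed by UPLC-MS/MS for parent remaining. Run in triplicate.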

Mus musculus [3] = experiment: Acute toxicity in C57BL/6 mouse assessed as piloerection at 10.8 mg/kg, iv after 1 hr post-injection; assay type: organism-based; details: in vivo
[4] = Apparent half-life of the terminal disposition phase in C57BL/6 mouse brain at 10.8 mg/kg, iv administered as single dose measured 24 hrs by UPLC-MS/MS analysis; assay type: ADME, organism-based; details: read-out: t1/2 lambda z (converted)
Outline: (§3)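 21 animals dosed at 0 min, 3 sacrificed at each of 0, 5, 15, 30 min, 1, 4 and 24 h. Plasma was extracted by protein precipitation with phospholipid removal. Brain was weighed, bead-homogenised in 50 mM ammonium formate and extracted in acidified organic solvent. Quantified by UPLC-MS/MS (MRM). Brain ng/g taken as ng/mL. Parameters came from noncompartmental analysis. Kp = AUClast brain/plasma.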

Mus musculus [5] = experiment: Acute toxicity in C57BL/6 mouse assessed as piloerection at 10.8 mg/kg, sc after 1 hr post-injection; assay type: organism-based; details: in vivo
Mus musculus [6] = experiment: Acute toxicity in C57BL/6 mouse assessed as lethargy at 10.8 mg/kg, sc after 1 hr post-injection; assay type: organism-based; details: in vivo
Mus musculus [7] = experiment: Acute toxicity in C57BL/6 mouse assessed as lethargy at 10.8 mg/kg, po after 1 hr post-injection; assay type: organism-based; details: in vivo
[8] = Cmax in C57BL/6 mouse plasma at 10.8 mg/kg, iv administered as single dose measured 24 hrs by UPLC-MS/MS analysis; assay type: ADME, organism-based; set-up: dose 10.8 mg/kg, route intravenous; outline: as §1
Mus musculus [9] = experiment: Acute toxicity in C57BL/6 mouse assessed as piloerection at 10.8 mg/kg, po after 1 hr post-injection; assay type: organism-based; details: in vivo
[10] = Tmax in C57BL/6 mouse brain at 10.8 mg/kg, iv administered as single dose measured 24 hrs by UPLC-MS/MS analysis; assay type: ADME, organism-based; outline: as §1
[11] = Tmax in C57BL/6 mouse plasma at 10.8 mg/kg, iv administered as single dose measured 24 hrs by UPLC-MS/MS analysis; assay type: ADME, organism-based; outline: as §1
[12] = Cmax in C57BL/6 mouse brain at 10.8 mg/kg, iv administered as single dose measured 24 hrs by UPLC-MS/MS analysis; assay type: ADME, organism-based; set-up: dose 10.8 mg/kg, route intravenous; outline: as §3
[13] = Metabolic stability in mouse plasma assessed as parent compound remaining at 5 uM after 4 hrs by UPLC-MS/MS analysis; assay type: ADME, cell-free; details: read-out: Stability; outline: as §2
Mus musculus [14] = experiment: Acute toxicity in C57BL/6 mouse assessed as lethargy at 10.8 mg/kg, iv after 1 hr post-injection; assay type: organism-based; details: in vivo
[15] = Metabolic stability in human liver microsomes assessed as parent compound remaining at 1 uM after 60 mins by UPLC-MS/MS analysis; assay type: ADME, microsome; details: microsomes, 1 h, 1 µM
Outline: (§4)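 Compound at 1 μM with 0.5 mg/mL mouse or human liver microsomes in 100 mM potassium phosphate pH 7.4, 3.3 mM MgCl2, 1 mM NADPH, at 37 °C. Started with NADPH; minus-NADPH control run. Stopped at 0, 5, 15, 30, 45 and 60 min with acetonitrile/formic acid plus internal standard. Parent remaining by UPLC-MS/MS, in triplicate.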

[16] = AUClast in C57BL/6 mouse brain at 10.8 mg/kg, iv administered as single dose measured 24 hrs by UPLC-MS/MS analysis; assay type: ADME, organism-based; set-up: dose 10.8 mg/kg, route intravenous, time 0 - last; outline: as §3
[17] = Ratio of AUClast in brain to plasma in C57BL/6 mouse at 10.8 mg/kg, iv administered as single dose measured 24 hrs by UPLC-MS/MS analysis; assay type: ADME, organism-based; outline: as §3
[18] = Metabolic stability in mouse liver microsomes assessed as parent compound remaining at 1 uM after 60 mins by UPLC-MS/MS analysis; assay type: ADME, microsome; details: microsomes, 1 h, 1 µM; outline: as §4
[19] = Apparent half-life of the terminal disposition phase in C57BL/6 mouse plasma at 10.8 mg/kg, iv administered as single dose measured 24 hrs by UPLC-MS/MS analysis; assay type: ADME, organism-based; details: read-out: t1/2 lambda z (converted); outline: as §1

For C#CCN(C)[C@H](C)Cc1ccccc1 [SELEGILINE], which AUC(0-t) at 24 h [1] is on record?
Its AUC(0-t) at 24 h is 242 ng·h/mL.

And the remaining at 4 h, 5 µM [2]?
The remaining at 4 h, 5 µM was 55%.

And the Activity (Mus musculus [3])?
Its Activity is “Toxic”.

And the half-life [4]?
Its half-life is 17.4 min.

What about the Activity (Mus musculus [5]) of the same compound?
Its Activity is “Toxic”.

And the Activity (Mus musculus [6])?
Its Activity is “Toxic”.

And the Activity (Mus musculus [7])?
The Activity was “Toxic”.

What about the Cmax [8] of the same compound?
Its Cmax is 569 ng/mL.

What about the Activity (Mus musculus [9]) of the same compound?
The Activity was “Toxic”.

And the Tmax [10]?
The Tmax was 5 min.

And the Tmax [11]?
The Tmax was 5 min.

What about the Cmax [12] of the same compound?
Its Cmax is 4220 ng/mL.

And the remaining at 4 h, 5 µM [13]?
Its remaining at 4 h, 5 µM is 61%.

And the Activity (Mus musculus [14])?
The Activity was “Toxic”.

And the Stability [15]?
Its Stability is “Unstable”.

What about the AUC(0-t) at 24 h [16] of the same compound?
Its AUC(0-t) at 24 h is 1390 ng·h/mL.

And the Kp at 24 h [17]?
Its Kp at 24 h is 5.73.

What about the Stability [18] of the same compound?
The Stability was “Unstable”.

What about the half-life [19] of the same compound?
Its half-life is 33.6 min.
